Laboratory results published in PMC11571122 (RSC Advances, 2024).

Assays:
[1] = biological target: human Gal-1 (Homo sapiens, UniProt P09382); test: Fluorescence spectroscopy binding constant, Gal-1; conditions: for Gal-1 Ka: fluorescence, modified Stern–Volmer plot, 25 mM Tris-HCl pH 8
In short: (§1)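 Human Gal-1 was cloned into pET-28a(+), expressed in E. coli BL21(DE3) and purified by Ni2+-NTA. Gal-3 and LdPase were produced similarly. Buffers: Gal-1 and Gal-3 in 25 mM Tris-HCl pH 8; LdPase in sodium phosphate pH 7. Intrinsic emission was scanned 300–400 nm (excitation 280 nm, 100 nm min−1) across ligand concentrations. Ka came from a modified Stern–Volmer plot of the log quenching term (F0 = no ligand, F = with ligand) versus log ligand concentration.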

[2] = tested on: Gal-1; test: Gal-1 ELISA enzymatic assay; assay type: cell-based, human; conditions: 20 μM, 24 h, HCT-116 cells
In short: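 HCT-116 cells were treated with test compound at 20 μM for 24 h, and the secreted-protein supernatant was collected. Equal amounts were diluted 2-fold in calibrator diluent and incubated 2 h at room temperature with shaking on human Gal-1 ELISA plates (commercial kit, manufacturer's protocol), then washed. HRP-conjugated Gal-1 polyclonal antibody was added for 2 h, then substrate for 30 min, then stop solution. Absorbance was read at 450 nm.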

[3] = biological target: human Gal-3 (Homo sapiens, UniProt P17931); test: Fluorescence spectroscopy binding constant, Gal-3; conditions: for binding to Gal-3 compared to Gal-1: fluorescence spectroscopy; for Gal-3 Ka: fluorescence, 25 mM Tris-HCl pH 8
In short: as §1

[4] = tested on: Leishmania donovani phosphatase (LdPase); test: Fluorescence spectroscopy binding, LdPase
In short: as §1

human Gal-3, sequence (P17931 whole entry): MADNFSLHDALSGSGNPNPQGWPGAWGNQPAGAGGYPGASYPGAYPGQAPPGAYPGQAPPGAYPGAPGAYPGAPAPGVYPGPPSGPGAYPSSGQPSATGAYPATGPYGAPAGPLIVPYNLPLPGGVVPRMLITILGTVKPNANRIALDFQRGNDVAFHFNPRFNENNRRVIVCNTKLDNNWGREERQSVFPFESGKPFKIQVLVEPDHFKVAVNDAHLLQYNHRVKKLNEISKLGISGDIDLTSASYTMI
human Gal-1, sequence (P09382 whole entry): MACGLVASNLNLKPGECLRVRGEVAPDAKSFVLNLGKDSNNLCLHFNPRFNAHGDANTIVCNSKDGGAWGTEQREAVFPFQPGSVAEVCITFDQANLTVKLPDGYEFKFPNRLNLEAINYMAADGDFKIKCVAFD

Substance	Gal-1 Ka [1]	% Inhibition (EA) [2]	Gal-1 binding constant (Ka) ([1]; fluorescence spectroscopy)	binding to Gal-3 compared to Gal-1 [3]	Gal-3 Ka [3]	binding to LdPase [4]
2-(2,6-Dimethylmorpholino)-N-(5-(2-oxo-2H-chromen-3-yl)thiazol-2-yl)acetamide [Compound 10e]	6.5 10^4 M^−1					
2-(4-(2-Hydroxyethyl)piperazin-1-yl)-N-(5-(2-oxo-2H-chromen-3-yl)thiazol-2-yl)acetamide [Compound 10c]	4.1 10^4 M^−1					
2-(4-(2-Methoxyphenyl)piperazin-1-yl)-N-(5-(2-oxo-2H-chromen-3-yl)thiazol-2-yl)acetamide [Compound 10g]	9.8 10^4 M^−1	58.19 ± 3.28%	98000 M⁻¹	significantly lower binding	1.0 10^−6 M^−1	no detectable binding
2-(4-(4-Nitrophenyl)piperazin-1-yl)-N-(5-(2-oxo-2H-chromen-3-yl)thiazol-2-yl)acetamide [Compound 10h]		<10%				
2-(4-Ethylpiperazin-1-yl)-N-(5-(2-oxo-2H-chromen-3-yl)thiazol-2-yl)acetamide [Compound 10b]	2.1 10^4 M^−1					
2-(4-Methylpiperidin-1-yl)-N-(5-(2-oxo-2H-chromen-3-yl)thiazol-2-yl)acetamide [Compound 10i]		<10%				
N-(5-(2-Oxo-2H-chromen-3-yl)thiazol-2-yl)-2-(4-(pyridin-2-yl)piperazin-1-yl)acetamide [Compound 10f]	9.3 10^4 M^−1	80.57 ± 1.77%		significantly lower binding	1.1 10^−6 M^−1	no detectable binding
N-(5-(2-Oxo-2H-chromen-3-yl)thiazol-2-yl)-2-(4-phenylpiperazin-1-yl)acetamide [Compound 10d]	6.6 10^4 M^−1	56.73 ± 2.13%				
N-(5-(2-Oxo-2H-chromen-3-yl)thiazol-2-yl)-2-(piperazin-1-yl)acetamide [Compound 10a]	8.8 10^4 M^−1	58.19 ± 1.12%				
